SMILES strings stand for the structures. Several values for one entry are separate records, joined by “and”; a condition that tells them apart may be missing. Equal values may be shown once. Square brackets hold non-standard residues; d marks the D form. Peptide text beside a SMILES is read from it. * marks the point of attachment. Ala(cPent) = N[C@@H](CC1CCCC1)C(=O)O; Cbz = O=C(OCc1ccccc1)*

Here are results for 15 compounds from publication PMC11143523 (Acta Pharmaceutica Sinica. B, 2024).

One series has as its target T1, APC‒Asef (Homo sapiens, UniProt P25054).
T1 sequence (P25054 303-739): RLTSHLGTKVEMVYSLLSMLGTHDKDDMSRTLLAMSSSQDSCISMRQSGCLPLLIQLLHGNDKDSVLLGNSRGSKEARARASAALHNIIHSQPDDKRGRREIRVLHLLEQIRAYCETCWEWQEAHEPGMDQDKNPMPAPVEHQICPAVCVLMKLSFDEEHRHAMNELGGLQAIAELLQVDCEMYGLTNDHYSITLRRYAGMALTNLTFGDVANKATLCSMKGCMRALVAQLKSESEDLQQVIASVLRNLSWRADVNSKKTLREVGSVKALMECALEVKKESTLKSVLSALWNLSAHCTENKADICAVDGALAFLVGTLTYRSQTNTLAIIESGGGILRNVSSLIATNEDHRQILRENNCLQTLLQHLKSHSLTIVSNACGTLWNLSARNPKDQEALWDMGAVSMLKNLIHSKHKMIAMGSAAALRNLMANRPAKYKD
The series is described as follows: Fluorescence-polarization. As to conditions: for inhibition at 400 µM: read-out: Inhibitory activity (inhibition rate %), at 400 μmol/L. Type of series: binding.

A short description of series [1]: Pharmacokinetic study in mice. Type of series: in vivo. The settings on record: male, BALB/c, mouse, plasma, ip, 1 mg/kg. In short, it runs like this:
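Male BALB/c mice (n = 3/group) dosed once i.p. at 1 mg/kg (5 mL/kg) in DMSO:Cremophor EL:10% HP-β-CD in saline (2:8:90). Blood taken from dorsal metatarsal vein predose and at 0.083–48 h. Plasma obtained by centrifugation at 4000 × g, 5 min, 4 °C. Analysed by LC‒MS/MS on C18 column with acetonitrile/water/0.1% formic acid gradient, negative MRM mode.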

The subject of series [2] is SW480 cells. Kind of series: Cell cytotoxicity assay. Type of series: cell-based. As to conditions: 20 μmol/L, 48 h.
Series [3] concerns the target T2, APC‒Asef interaction (Homo sapiens, UniProt P25054).
T2 sequence (P25054 303-876): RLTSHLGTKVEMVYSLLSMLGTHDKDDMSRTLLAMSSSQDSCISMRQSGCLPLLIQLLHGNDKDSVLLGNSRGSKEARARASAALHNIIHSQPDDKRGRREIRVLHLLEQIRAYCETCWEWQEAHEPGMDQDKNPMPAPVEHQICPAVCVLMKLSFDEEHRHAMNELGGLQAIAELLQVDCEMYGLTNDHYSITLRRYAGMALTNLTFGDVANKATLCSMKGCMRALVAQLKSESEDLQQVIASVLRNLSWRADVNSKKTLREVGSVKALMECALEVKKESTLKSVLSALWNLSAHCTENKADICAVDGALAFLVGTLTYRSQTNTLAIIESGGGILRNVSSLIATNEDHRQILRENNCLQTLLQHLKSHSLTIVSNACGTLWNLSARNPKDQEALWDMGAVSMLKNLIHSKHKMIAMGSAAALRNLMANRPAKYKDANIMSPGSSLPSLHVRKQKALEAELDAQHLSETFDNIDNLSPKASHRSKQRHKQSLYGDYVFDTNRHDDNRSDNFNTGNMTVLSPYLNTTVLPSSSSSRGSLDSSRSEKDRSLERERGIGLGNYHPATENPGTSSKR
The series is described as follows: Co-IP of exogenous HA-APC and FLAG-Asef in treated HEK293T cells. Type of series: cell-based. As to conditions: 20 μmol/L, 48 h. The method in brief:
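HEK293T cells transfected with HA-APC (303‒876) and Flag-Asef plasmids, then exposed to test compound at 20 μmol/L or DMSO for 48 h. Cells lysed in 0.3% NP-40 buffer (50 mmol/L Tris-HCl pH 7.5, 150 mmol/L NaCl, PMSF, NaF, Na₃VO₄, protease inhibitors). Lysate incubated with anti-FLAG magnetic beads 3 h at 4 °C. Bound protein eluted by boiling 10 min at 95 °C in loading buffer.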

Series [4] has as its system SW480 cells. Kind of series: Transwell migration assay. The class given is cell-based. The settings on record: 20 μmol/L, 72 h. The method in brief:
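SW480 cells seeded at 1.5 × 10⁵ per insert in serum-free medium, with complete medium below. Test compound (20 μmol/L) or DMSO added to both chambers for 72 h. Nonmigrated cells swabbed off; migrated cells crystal-violet stained and counted. Counts normalized to DMSO-treated mean, n = 3 independent experiments, mean ± SD.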

Series [5] has as its system SW480 cells. Kind of series: Wound healing assay. The settings on record: 20 μmol/L, 48 h. The class given is cell-based. The method in brief:
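SW480 cells (1 × 10⁶) grown to confluence at 37 °C, 5% CO₂, then scratched and PBS-washed. Cells cultured in 1% FBS medium with test compound (20 μmol/L) or DMSO. Wound imaged at scratching and after 48 h. Migration expressed relative to DMSO group, mean ± SD of n = 3 independent experiments.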

In series [6] the target is T2, APC‒Asef interaction. The series is described as follows: Co-IP of APC‒Asef in drug-treated HEK293T cell lysates. The settings on record: AT46 0.2, 1 or 5 μmol/L, 2 h. Type of series: biochemical.
The mark [7] stands for this setting: IC50 ± SD, FP competition assay, three independent experiments.

The compound `CSc1nccc(C(=O)N[C@@H](CCC(=O)O)C(=O)N[C@H](Cc2ccc3ccccc3c2)C(=O)N[C@@H](CC(C)C)C(=O)NC2CC2c2ccccc2)n1` (stereo partly drawn) [AT43] had an IC50 at APC‒Asef (setting [7]) of 127 ± 6.6 µM.

As for `CC(C)C[C@H](NC(=O)[C@H](CO)NC(=O)[C@H](CCC(=O)O)NC(=O)c1ccncn1)C(=O)NCC=Cc1ccccc1` [AT4], on APC‒Asef (at 400 μmol/L), the “Inhibitory activity (inhibition rate %)” value stood at 13.1 ± 0.7%. Moreover, at APC‒Asef, the inhibition at 400 µM came out at 13%.

For `CSc1nccc(C(=O)N[C@@H](CCC(=O)O)C(=O)N[C@@H](CC2CCCCC2)C(=O)N[C@@H](CC(C)C)C(=O)NC2CC2c2ccccc2)n1` (stereo partly drawn) [AT42], the IC50 on APC‒Asef (setting [7]) was 33 µM and 33.1 µM.

On APC‒Asef (setting [7]), `CC(C)C[C@H](NC(=O)[C@H](CC1CCCCC1)NC(=O)[C@H](CCC(=O)O)NC(=O)c1ccncn1)C(=O)NC1CC1c1ccccc1` (stereo partly drawn) [AT8] displayed an IC50 of 168 ± 9.5 µM.

In the case of `CC(C)C[C@H](NC(=O)[C@H](Cc1ccc2ccccc2c1)NC(=O)[C@H](CCC(=O)O)NC(=O)c1ccncn1)C(=O)NC1CC1c1ccccc1` (stereo partly drawn) [AT10], the IC50 on APC‒Asef (setting [7]) is 9.3 µM and 9.34 µM. The “fold increase in potency over AT6” value at APC‒Asef (from FP IC50) came to 2 fold.

`CSc1nccc(C(=O)N[C@@H](CCC(=O)O)C(=O)N[C@@H](Cc2ccc3ccccc3c2)C(=O)N[C@@H](CC(C)C)C(=O)N[C@@H]2C[C@H]2c2ccccc2)n1` [AT44] yielded an IC50 on APC‒Asef (setting [7]) of 0.48 ± 0.07 µM.

Turning to `CSc1nccc(C(=O)N[C@@H](CCC(=O)O)C(=O)N[C@@H](Cc2ccc3ccccc3c2)C(=O)N[C@@H](CC(C)C)C(=O)N[C@H]2C[C@@H]2c2ccccc2)n1` [AT45], the IC50 on APC‒Asef (setting [7]) was 8.61 ± 0.12 µM.

Consider `CC(C)C[C@H](NC(=O)[C@H](CC1CC1)NC(=O)[C@H](CCC(=O)O)NC(=O)c1ccncn1)C(=O)NC1CC1c1ccccc1` (stereo partly drawn) [AT7], for which the IC50 on APC‒Asef (setting [7]) came out at 61.3 ± 7.2 µM.

On to `CC(C)C[C@H](NC(=O)[C@H](Cc1ccccc1)NC(=O)[C@H](CCC(=O)O)NC(=O)c1ccncn1)C(=O)NC1CC1c1ccccc1` (stereo partly drawn) [AT9], for which, at APC‒Asef (setting [7]), the IC50 was 95.4 ± 7.5 µM.

Consider `C[C@H](NC(=O)OCc1ccccc1)C(=O)NCC(=O)N[C@@H](CCC(=O)O)C(=O)N[C@@H](C)C(=O)N[C@@H](CC1CCCC1)C(=O)N[C@@H](Cc1ccc(O)cc1)C(=O)N[C@@H](CCC(=O)O)C(N)=O` [MAI-203, reference compound] (Cbz-AGEA[Ala(cPent)]YE-NH2; N-terminus and C-terminus assumed), for which, in series [1], the AUC(0-t) was found to be 52.4 ± 6.07 ng·h/mL, the Cmax came out at 101 ± 25 ng/mL, the MRT stood at 0.43 ± 0.07 h and the Tmax amounted to 0.25 h. In series [1], the half-life was 0.24 ± 0.06 h.

For the compound `CSc1ncc(Br)c(C(=O)N[C@@H](CCC(=O)O)C(=O)N[C@@H](Cc2ccc3ccccc3c2)C(=O)N[C@@H](CC(C)C)C(=O)N[C@@H]2C[C@H]2c2ccccc2)n1` [AT46], the “survival ability (proliferative viability) of SW480 cells, CCK-8” value in the series on SW480 cells [2] is recorded as “did not damage the survival ability of SW480 cells”. In addition, in series [1], the area under the curve AUC(0-t) came to 124 ± 18.4 ng·h/mL, the highest level (Cmax) was 60.8 ± 5.65 ng/mL, the MRT was found to be 1.96 ± 0.58 h and the time to peak (Tmax) stood at 0.83 ± 0.29 h. The same compound showed a half-life in series [1] of 1.2 ± 0.5 h. Also, on APC‒Asef interaction [3], the “disruption of APC‒Asef interaction (Co-IP)” value (shortened to “disruption”) was “no disrupting effect on the APC‒Asef interaction in the cell model”. In the series on SW480 cells [4], the “migration of SW480 cells, Transwell” value is listed as “no inhibition”. The same compound returned a concentration for half-maximal inhibition (IC50) at APC‒Asef (setting [7]) of 0.11 ± 0.003 µM. For the same compound, the “fold increase in potency over parental MAI-400” value on APC‒Asef (from FP IC50) was 24 fold. Also, in the series with SW480 cells [5], the “migration of SW480 cells, wound healing” value is “no inhibition”. Further, the “disruption” value on APC‒Asef interaction [6] is listed as “dose-dependently attenuated the APC‒Asef interaction in cell lysates”.

For `CC(C)C[C@H](NC(=O)[C@H](CO)NC(=O)[C@H](CCC(=O)O)NC(=O)c1ccncn1)C(=O)NCCc1ccccc1` [AT3], on APC‒Asef (setting [7]), the IC50 turned out to be 323 µM. On APC‒Asef, the inhibition at 400 µM stood at 54.6 ± 2%.

As to `CSc1nccc(C(=O)N[C@@H](CCC(=O)O)C(=O)N[C@@H](Cc2ccc3ccccc3c2)C(=O)N[C@@H](CC(C)C)C(=O)NC2CC2c2ccccc2)n1` (stereo partly drawn) [AT38], half-maximal inhibition at APC‒Asef (pIC50, test set, Table 3, pIC50 = ‒Log [IC50 (μmol/L) × 10^−6]) (IC50) required 0.708 µM.

Take `CSc1nccc(C(=O)N[C@@H](CC(=O)O)C(=O)N[C@@H](Cc2ccc3ccccc3c2)C(=O)N[C@@H](CC(C)C)C(=O)NC2CC2c2ccccc2)n1` (stereo partly drawn) [AT41]: the IC50 at APC‒Asef (setting [7]) was found to be 19.3 ± 0.58 µM.

As for `CSc1ncc(Br)c(C(=O)N[C@@H](CCC(=O)OC(C)(C)C)C(=O)N[C@@H](Cc2ccc3ccccc3c2)C(=O)N[C@@H](CC(C)C)C(=O)N[C@@H]2C[C@H]2c2ccccc2)n1` [AT47], the “survival ability (proliferative viability) of SW480 cells, CCK-8” value in the series on SW480 cells [2] is “did not damage the survival ability of SW480 cells”. Also, in series [1], the AUC(0-t) was found to be 4800 ± 868 ng·h/mL, the Cmax was found to be 1460 ± 119 ng/mL, the MRT was determined as 4.97 ± 1.49 h and the Tmax is 1.67 ± 0.58 h. The compound also gave a half-life in series [1] of 11.8 ± 5.7 h. At APC‒Asef interaction [3], the “disruption” value was “notably diminished APC‒Asef PPI”. The “migration of SW480 cells, Transwell” value in the series with SW480 cells [4] was “suppressed the migration of SW480 cells”. Besides, the inhibition at 400 µM on APC‒Asef amounted to 24.4%. In the series with SW480 cells [5], the “migration of SW480 cells, wound healing” value is “inhibited the migration of SW480 cells”.
